# Source: PubChem (several laboratories)
# V-ATPase pHluor – alters yeast V-ATPase proton transport. S. cerevisiae, pHLuorin cytosolic pH fluorescence. response, % at 10 µM. 350,000 compounds, 0.37% hits. AID 504577; in the data active means response mostly above about 7.3%, no sharp cut-off; inactive means mostly below about 5.4%; further: actives read high
# Exocytosis inh – lytic granule exocytosis inhibition; inhibition, % at 10 µM; 360,000 compounds, 0.66% hits; TALL-104 LAMP-1 surface exposure, flow cytometry; cells stimulated with thapsigargin and PMA; AID 651702;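 active means inhibition above about 55%, limit read from the data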
# MPTP block – blocks calcium-induced mitochondrial swelling; isolated mouse mitochondria, Ca2+ swelling absorbance, 30 min; inhibition, % at 10 µM; 360,000 compounds, 1.4% hits;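 active means inhibition of 50% or more, scaled per plate between neutral and stimulator controls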;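 further: 0% = DMSO wells given calcium and 100% = 1 mM EGTA wells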
# rCAG RNA binder – molecules binding r(CAG) RNA repeats; r(CAG) RNA repeat, TO-PRO-1 dye displacement fluorescence; inhibition, % at 3 µM; 370,000 compounds, 1.3% hits;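 active means inhibition above the plate cutoff, the mean of all test compounds on that plate plus 3 SD, cut at about 35% in these data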;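 further: 0% = DMSO alone and 100% = 100 µM mitoxantrone as full dye displacement; higher means more dye released from RNA so lower well fluorescence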
# T cell HTS – T cell immune modulation candidate; 2C CD8+ T cell-vesicle binding, flow cytometry; stronger effect = lower value; response (vesicle binding), % at 7 µM; 330,000 compounds, 0.068% hits; AID 2052;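 active means response, share of CD8 T cells binding vesicles, and their 90th percentile fluorescence all below set limits, cut at about 80% in these data, passing the limit was not always enough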;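 further: values below 100% mean blocked vesicle binding to the CD8+ T cells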
#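 Test system: purified 2C TCR transgenic mouse naive CD8+ T cells. Probe or stimulus: QL9-peptide-loaded Drosophila micro-vesicles bearing Ld, ICAM-1 and B7-1. Incubation: binding step 1.5 h, 37 °C, antibody labelling 20 min, ice. Measured by: flow cytometry of vesicle-bound cells.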
# Beta2AR agonist – agonists of human beta-2 adrenergic receptor inducing internalization; P07550; Am2.2-beta2AR cells, FAP receptor internalization, flow cytometry; response, % (test concentration not listed); 340,000 compounds, 0.43% hits;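 active means response above a set limit, near 3 SD of response in nonfluorescent compounds, cut at about 42% in these data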
# Target sequence (P07550 whole entry, looked up): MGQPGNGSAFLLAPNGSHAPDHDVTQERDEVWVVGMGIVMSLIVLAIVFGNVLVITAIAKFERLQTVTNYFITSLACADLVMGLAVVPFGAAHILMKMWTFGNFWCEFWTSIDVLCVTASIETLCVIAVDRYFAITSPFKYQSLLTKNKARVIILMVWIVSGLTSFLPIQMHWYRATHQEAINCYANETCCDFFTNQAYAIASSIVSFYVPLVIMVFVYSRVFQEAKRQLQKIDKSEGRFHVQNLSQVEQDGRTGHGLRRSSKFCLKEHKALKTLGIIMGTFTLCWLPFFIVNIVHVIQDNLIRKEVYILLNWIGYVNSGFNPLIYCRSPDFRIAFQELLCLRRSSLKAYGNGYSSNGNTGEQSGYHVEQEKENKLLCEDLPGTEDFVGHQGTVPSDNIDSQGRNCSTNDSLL
# Rh123 counter – Rhodamine 123 counter-screen of mitochondrial pore hits; shares compounds with MPTP block; isolated mitochondria, membrane potential, Rhodamine 123 fluorescence; inhibition, % at 10 µM; 5,000 compounds, 78% hits; AID 624504; in the data active means inhibition above about 22%;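 further: 0% = DMSO vehicle and 100% = positive control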
# MPTP abs DR – dose response confirmation of mitochondrial permeability transition pore inhibitors; isolated mitochondria swelling, absorbance; shares compounds with MPTP block; 780 compounds, 58% hits; IC50, µM; in the data active means IC50 below about 20 µM
# MPTP counter DR – active in counter-screen for permeability transition pore inhibitors. AID 651564. 780 compounds, 49% hits. shares compounds with MPTP block. IC50, µM. isolated mitochondria counterscreen, fluorescence read-out; in the data active means IC50 below about 80 µM
# * hit, by the source's call; i = inactive; x = no result given; ! = not confirmed by another sample. An excerpt weighted towards active compounds, which were near 3.8% of everything screened.
SMILES,V-ATPase pHluor,Exocytosis inh,MPTP block,rCAG RNA binder,T cell HTS,Beta2AR agonist,Rh123 counter,others
CCN1CCN(c2cc(N3CCc4ccccc4C3)c(F)cc2[N+](=O)[O-])CC1,-1,9,104*,-3,161,-1,-12,
CN(Cc1ccccc1)S(=O)(=O)c1cccc(C(=O)OCC2CCCCC2)c1,x,x,x,3,x,x,x,
COc1ccc(CNC(=O)c2c(O)c3cccc4c3n(c2=O)CCC4)cc1,0,7,81*,2,x,-11,-14,
CC[n+]1c(/C=C2\Sc3ccccc3N2C)ccc2cccc(C)c21,2,68*,106*,-162,x,x,100*,
CCCCNc1c(-c2ccc(OC)c(SC(C)CC)c2)nc2ccc(C)cn12 (configuration not stated),-1,31,59*!,-6,343,39,99*,
Cc1cc(C)c(C(=O)Nc2ccc(Br)c(C(F)(F)F)c2)c(C)c1,-4,-1,58*,-2,0,24,83*,
Cc1cccc(-c2cccc3c4c([nH]c23)[C@@H]2C[C@H](N(C)C(=S)Nc3ccc(C#N)cc3)[C@H]([C@H](C)O)CN2CC4)c1,x,x,x,16,x,x,x,
COc1cc2c(c(OC)c1OC)C1(CCCCC1)CC2NCC=C(C)C (configuration not stated),x,x,x,-3,x,x,x,
Cn1ncc2c(N3CCN(c4ccccc4F)CC3)ncnc21,1,1,-2,-5,388,-2,x,
N/C(=N\OC(=O)Nc1cccc(C(F)(F)F)c1)c1ccno1,3,-4,72*,2,215,4,94*,
Cc1ccc(C)c(OCC(O)CN2CCC(Cc3ccccc3)CC2)c1 (configuration not stated),-1,7,78*,-10,192,7,19,MPTP abs DR=6.8*;MPTP counter DR=13*
COC(=O)[C@]12C[C@H](CC(=O)N3CCN(C(=O)C4CC4)CC3)C(=O)N(Cc3ccc(Cl)cc3Cl)C1=C[C@H](C(C)C)O[C@@H]2C1CC1,x,x,x,5,x,x,x,
COC(=O)C1CN(Cc2cn(CCC3OCCO3)nn2)CCS(=O)(=O)N1Cc1ccc(F)cc1 (configuration not stated),x,x,x,0,x,x,x,
COC(=O)C1CN(Cc2ccc(C)cc2)CCS(=O)(=O)N1Cc1cn(Cc2ccc(Cl)cc2)nn1 (configuration not stated),x,x,x,3,x,x,x,
CC(C1=CCCCC1)c1cnn(C)c1 (configuration not stated),x,x,x,1,x,x,x,
CC(=O)Nc1ccc(S(=O)(=O)NCCC(=O)OCC(=O)c2ccc(Br)cc2)cc1,-4,-2,59*,5,308,4,87*,
O=c1cc(-c2ccccc2)[nH]n1-c1ccc([N+](=O)[O-])cc1,1,-1,100*,x,118,21,77*,
CCOC(=O)c1ccc(Oc2cn[nH]c2-c2ccc(O)cc2O)cc1,-4,5,55*,6,366,6,26*,
C[C@H](CO)N1C[C@H](C)[C@@H](CN(C)C(=O)Nc2ccc(C(F)(F)F)cc2)Oc2c(NC(=O)Nc3ccccc3)cccc2C1=O,9,-3,-1,17,178,8,x,
CCOc1ccccc1N(CC(=O)NCCSCc1ccco1)S(=O)(=O)c1ccccc1,-2,12,-1,-2,238,7,x,
Cc1nn(C)c(C)c1NC(=O)Nc1ccc(Cl)c(Cl)c1,2,-1,102*,0,330,1,88*,
CCOC(=O)CNC(=O)CSc1nnnn1-c1ccc(C)c(C)c1,3,1,7,-2,480,6,x,
COc1ccc(NC(=O)/C(C#N)=C/c2ccc(-c3ccccc3C(=O)O)o2)cc1,-2,6,0,23,171,-7,x,
CCCCCCCCN1C(=O)[C@@H](CC(=O)N2CCCC2)C[C@@]2(C(=O)OC)C1=C[C@H](C(C)C)O[C@@H]2C1CC1,x,x,x,5,x,x,x,
O=C(Cc1ccc(Cl)cc1)Nc1ncc([N+](=O)[O-])s1,-3,-2,96*,6,x,1,89*,
SMILES,V-ATPase pHluor,Exocytosis inh,MPTP block,rCAG RNA binder,T cell HTS,Beta2AR agonist,Rh123 counter,others
Cc1onc(-c2ccccc2)c1CNC(=O)Nc1ccc(C(F)(F)F)cc1,1,-1,78*,1,433,19,83*,
CN1CCN(CC(=O)N2c3ccccc3C(C)(c3ccc(Cl)cc3)CC2(C)C)CC1 (configuration not stated),-1,5,75*,-10,316,12,-3,MPTP abs DR=19*;MPTP counter DR=>80
CCOC(=O)[C@]12CCCCC/C=C\1N(Cc1ccc(OC)cc1)C(=O)[C@H]2CC(=O)NCC12CC3CC(CC(C3)C1)C2,x,x,x,8,x,x,x,
Cc1c(CC(=O)O)c(=O)oc2c(C)c3occ(-c4ccc(Br)cc4)c3cc12,0,26,3,7,163,9,x,
O=C(Nc1ccc(Cl)c(Cl)c1)C1CCCN1S(=O)(=O)c1cccc2cccnc12 (configuration not stated),x,x,x,6,x,x,x,
CC(C)c1ccc(NC(=O)c2snc3ccc(Cl)cc23)cc1,-3,6,74*,2,290,12,74*,
CCOC(=O)c1sc(NC(=O)Nc2ccccc2F)nc1C,8,-4,58*,11,173,11,68*,
CC(=O)c1ccc(NC(=O)Nc2ccc(Cl)cc2)cc1,6,1,85*,12,440,17,86*,
COc1ccccc1NC(=O)COC(=O)c1cc2ccccc2cc1O,-3,5,-2,6,222,2,x,
CC(C)Cn1c(N)c(C(=O)COC(=O)CC23CC4CC(CC(C4)C2)C3)c(=O)n(C)c1=O,1,22,81*,5,359,27,116*,
COC(=O)[C@]12C[C@H](CC(=O)NCC3CCCCC3)C(=O)N(Cc3ccc(Cl)cc3Cl)C1=C[C@H](C(C)(C)C)O[C@@H]2C,x,x,x,8,x,x,x,
C[C@H](O)[C@@H]1CN2CCc3c([nH]c4ccccc34)[C@@H]2C[C@@H]1N(C)C(=O)Nc1ccc(Br)cc1,x,0,83*,8,x,x,104*,
O=c1/c(=C/c2ccc(O)c([N+](=O)[O-])c2)sc2nc3ccccc3n12,6,70*,66*,3,x,-47,30*,
O=C(CSC1CC(=O)N(CC(c2ccccc2)c2ccccc2)C1=O)Nc1ccc(Cl)cc1 (configuration not stated),-1,37,75*,6,208,0,79*,
CCc1cccc(NC(=O)Cn2cc(C=O)c3ccccc32)c1,1,1,73*,5,244,-13,50*,
O=C(Nc1ccc(Cl)cc1)Nc1nc(-c2ccccc2)cs1,1,22,94*,13,142,0,92*,
CCOc1ccc(OCC)c(NC(=O)CN(c2ccc(C)cc2)S(=O)(=O)c2c(C)noc2C)c1,1,-4,5,0,240,4,x,
C[C@H](O)[C@@H]1CN2CCc3c([nH]c4c(-c5ccccc5)cccc34)[C@@H]2C[C@@H]1N(C)C(=S)Nc1ccc(C#N)cc1,x,x,x,11,x,x,x,
